pIC50: −log10 of the molar value.
Experiments:
[1] = molecular target: T1, Serine/threonine-protein kinase B-raf (Homo sapiens, UniProt P15056, V600E); assay: Inhibition of BRAF V600E mutant ERK phosphorylation in human WM266.4 cells; format: cell-based
In short: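 WM266.4 melanoma cells, which carry mutant V600E BRAF, exposed to inhibitor for 6 h. ERK phosphorylation (pERK) measured and IC50 derived. Run in triplicate, with a few compounds measured once.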

[2] = Growth inhibition of human WM266.4 cells expressing BRAF V600E mutant after 5 days by SRB assay; format: functional; settings: WM 266-4, 120 h
[3] = molecular target: T1, Serine/threonine-protein kinase B-raf; assay: Inhibition of human BRAF V600E mutant expressed in baculovirus system
In short: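 Isolated purified V600E BRAF kinase with a 45 min incubation. Enzyme inhibition measured and IC50 derived. Run in triplicate, with one compound measured once.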

[4] = Half life in BALB/cAnNCrl mouse at 10 mg/kg, po; format: ADME, organism-based; design: dose 10 mg/kg, route oral; settings: in vivo
In short: (§1)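 Female BALB/cAnNCrl mice, at least 6 weeks old, dosed once by oral gavage at 10 mL/kg in DMSO/water 1:19 v/v. Blood was taken at six or eight time points from 15 min to 18 or 24 h, three mice per time point, by terminal cardiac puncture under halothane or isoflurane into heparinized syringes. Plasma was snap frozen and stored at -70 °C.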

[5] = Cmax in BALB/cAnNCrl mouse at 10 mg/kg, po; format: ADME, organism-based; design: dose 10 mg/kg, route oral; settings: in vivo; in short: as §1
[6] = Tmax in BALB/cAnNCrl mouse at 10 mg/kg, po; format: ADME, organism-based; design: dose 10 mg/kg, route oral; settings: in vivo; in short: as §1
[7] = Oral bioavailability in BALB/cAnNCrl mouse at 10 mg/kg; format: ADME, organism-based; settings: in vivo
In short: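 Female BALB/cAnNCrl mice, at least 6 weeks old. The oral arm was gavage at 10 mL/kg in DMSO/water 1:19. The iv arm was 2 mg/kg (~4 μmol/kg) at 10 mL/kg in DMSO/Tween-20/water 10:1:89, sampled at seven or eight points from 5 min to 18 or 24 h. Three mice per time point, terminal cardiac blood, plasma.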

T1 sequence (P15056 2-766 V600E limits assumed): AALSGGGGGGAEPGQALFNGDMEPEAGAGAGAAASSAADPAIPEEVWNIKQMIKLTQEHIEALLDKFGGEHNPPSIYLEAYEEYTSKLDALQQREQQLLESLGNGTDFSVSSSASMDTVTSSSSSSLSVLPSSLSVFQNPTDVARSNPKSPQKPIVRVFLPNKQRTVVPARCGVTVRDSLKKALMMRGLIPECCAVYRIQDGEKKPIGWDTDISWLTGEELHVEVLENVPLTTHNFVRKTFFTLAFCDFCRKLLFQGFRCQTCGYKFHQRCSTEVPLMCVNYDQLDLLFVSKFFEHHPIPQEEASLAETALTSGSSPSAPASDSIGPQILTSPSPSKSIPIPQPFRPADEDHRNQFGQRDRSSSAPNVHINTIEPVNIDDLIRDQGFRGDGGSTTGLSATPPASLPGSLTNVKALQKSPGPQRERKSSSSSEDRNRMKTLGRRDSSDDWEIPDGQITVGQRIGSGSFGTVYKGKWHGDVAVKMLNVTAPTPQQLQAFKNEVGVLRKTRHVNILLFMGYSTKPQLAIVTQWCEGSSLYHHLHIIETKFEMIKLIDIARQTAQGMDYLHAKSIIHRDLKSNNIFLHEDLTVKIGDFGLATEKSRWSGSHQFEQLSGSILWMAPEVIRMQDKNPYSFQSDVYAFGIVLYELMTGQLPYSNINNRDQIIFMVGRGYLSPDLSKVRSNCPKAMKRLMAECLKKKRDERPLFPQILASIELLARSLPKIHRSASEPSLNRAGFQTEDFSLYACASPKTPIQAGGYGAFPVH

| SMILES | pIC50 [1] | GI50 [2] [nM] | pIC50 [3] | half-life [4] [h] | Cmax [5] [µM] | Tmax [6] [h] | bioavailability [7] [%] |
| --- | --- | --- | --- | --- | --- | --- | --- |
| CC(C)(C)c1cc(NC(=O)Nc2ccc(Oc3ccnc4[nH]c(=O)[nH]c34)cc2)n(-c2ccccn2)n1 | 5.19 | 3400 | 6.68 |  |  |  |  |
| CC(C)(C)c1cc(NC(=O)Nc2ccc(Oc3ccnc4[nH]c(=O)[nH]c34)cc2)n(-c2ccc(F)cc2)n1 | 6.39 | 540 | 6.91 |  |  |  |  |
| Cn1nc(C(C)(C)C)cc1NC(=O)Nc1ccc(Oc2ccnc3c2[nH]c(=O)n3C)c2ccccc12 | 6.33 | 470 | 6.71 |  |  |  |  |
| Cc1ccc(-n2nc(C(C)(C)C)cc2NC(=O)Nc2ccc(Oc3ccnc4c3[nH]c(=O)n4C)cc2)cc1 | 7.27 | 27 | 5.92 | 3.4 | 22.7 | 1 | 30 |
| Cn1c(=O)[nH]c2nccc(Oc3ccc(NC(=O)Nc4cc(C(C)(C)C)nn4-c4ccc(F)cc4)cc3)c21 | 5.87 | 497 | 6.87 |  |  |  |  |
| Cn1c(=O)n(C)c2c(Oc3ccc(NC(=O)Nc4cc(C(C)(C)C)nn4-c4ccccc4)c(F)c3)ccnc21 | 6.91 | 33 | 5.96 | 2.1 | 4.44 | 0.5 | 59 |
| Cn1nc(C(C)(C)C)cc1NC(=O)Nc1ccc(Oc2ccnc3[nH]c(=O)[nH]c23)cc1 | 4.55 | 12900 | 7.48 |  |  |  |  |
| Cc1ccc(-n2nc(C(C)(C)C)cc2NC(=O)Nc2ccc(Oc3ccnc4c3n(C)c(=O)n4C)cc2)cc1 | 6.72 | 210 | 5.74 |  |  |  |  |
| Cc1ccc(-n2nc(C(C)(C)C)cc2NC(=O)Nc2ccc(Oc3ccnc4[nH]c(=O)[nH]c34)c3ccccc23)cc1 | 7.85 | 31 | 6.17 |  |  |  |  |
| CC(C)(C)c1cc(NC(=O)Nc2ccc(Sc3ccnc4[nH]c(=O)[nH]c34)cc2)n(-c2ccccc2)n1 | 7.15 | 12 | 6.67 |  |  |  |  |
| CSc1cc(Oc2ccnc3[nH]c(=O)[nH]c23)ccc1NC(=O)Nc1cc(C(C)(C)C)nn1-c1ccc(C)cc1 | 7.25 | 16 | 7.12 |  |  |  |  |
| Cc1cc(NC(=O)Nc2ccc(Oc3ccnc4[nH]c(=O)[nH]c34)cc2)n(-c2ccc(Cl)cc2)n1 | 4.15 | 21000 | 6.54 |  |  |  |  |
| Cn1c(=O)[nH]c2nccc(Oc3ccc(NC(=O)Nc4cc(C(C)(C)C)nn4-c4cccnc4)cc3)c21 | 6.08 | 590 | 6.41 |  |  |  |  |
| CC(C)(C)c1csc(NC(=O)Nc2ccc(Oc3ccnc4[nH]c(=O)[nH]c34)cc2)n1 |  | 10400 | 5.11 |  |  |  |  |
| Cc1ccc(-n2nc(C(C)(C)C)cc2NC(=O)Nc2ccc(Oc3ccnc4c3[nH]c(=O)n4C)c3ccccc23)cc1 | 7.15 | 1090 | 5.20 |  |  |  |  |
| Cn1nc(C(C)(C)C)cc1NC(=O)Nc1ccc(Oc2ccnc3[nH]c(=O)[nH]c23)c2ccccc12 | 5.64 | 670 | 7.96 |  |  |  |  |
| CC(C)(C)c1cc(NC(=O)Nc2ccc(Oc3ccnc4[nH]c(=O)[nH]c34)c3ccccc23)n(-c2ccc(F)cc2)n1 | 6.69 | 20 | 6.62 |  |  |  |  |
| CC(C)(C)c1cc(NC(=O)Nc2ccc(Oc3ccnc4[nH]c(=O)[nH]c34)cc2)n(C(C)(C)C)n1 | 4.48 | 26000 | 5.92 |  |  |  |  |
| O=C(Nc1ccc(Oc2ccnc3[nH]c(=O)[nH]c23)cc1)Nc1nnc(C2CCCO2)s1 (stereo not drawn) | 4.24 | 48900 | 6.77 |  |  |  |  |

| SMILES | pIC50 [1] | GI50 [2] [nM] | pIC50 [3] | half-life [4] [h] | Cmax [5] [µM] | Tmax [6] [h] | bioavailability [7] [%] |
| --- | --- | --- | --- | --- | --- | --- | --- |
| Cn1c(=O)[nH]c2c(Oc3ccc(NC(=O)Nc4cc(C(C)(C)C)nn4-c4ccccc4)cc3)ccnc21 | 6.89 | 61 | 6.06 |  |  |  |  |
| Cn1c(=O)[nH]c2nccc(Oc3ccc(NC(=O)Nc4cc(C(C)(C)C)nn4-c4cccnc4)c4ccccc34)c21 | 7.00 | 69 | 6.10 | 0.8 | 4.21 | 0.5 | 5 |
| Cc1ccc(-n2nc(C(C)(C)C)cc2NC(=O)Nc2ccc(Oc3ccnc4[nH]c(=O)n(C)c34)cc2)cc1 | 7.05 | 66 | 6.69 | 3.4 | 39.6 | 1 | 34 |
| Cc1ccc(-n2nc(C(F)(F)F)cc2NC(=O)Nc2ccc(Oc3ccnc4[nH]c(=O)n(C)c34)cc2)cc1 | 5.49 | 1890 | 6.75 |  |  |  |  |
| Cn1c(=O)[nH]c2c(Oc3ccc(NC(=O)Nc4cc(C(C)(C)C)nn4-c4ccccc4)c4ccccc34)ccnc21 | 7.57 | 167 | 5.16 |  |  |  |  |
| Cn1nc(C(C)(C)C)cc1NC(=O)Nc1ccc(Oc2ccnc3[nH]c(=O)n(C)c23)c2ccccc12 | 6.42 | 161 | 7.00 |  |  |  |  |
| Cc1ccc(-n2nc(C(C)(C)C)cc2NC(=O)Nc2ccc(Sc3ccnc4[nH]c(=O)[nH]c34)cc2)cc1 | 6.63 | 259 | 5.66 |  |  |  |  |
| CC(C)(C)c1cc(NC(=O)Nc2ccc(Oc3ccnc4[nH]c(=O)[nH]c34)c3ccccc23)n(-c2ccccc2)n1 | 7.46 | 34 | 6.29 |  |  |  |  |
| CC(C)c1cc(NC(=O)Nc2ccc(Oc3ccnc4[nH]c(=O)[nH]c34)cc2)n(-c2ccccc2)n1 | 5.71 | 1170 | 7.38 |  |  |  |  |
| CC(C)(C)c1cc(NC(=O)Nc2ccc(Oc3ccnc4[nH]c(=O)[nH]c34)cc2)n(-c2ccc(Cl)cc2)n1 | 6.46 | 530 | 6.85 |  |  |  |  |
| Cn1c(=O)[nH]c2nccc(Oc3ccc(NC(=O)Nc4cc(C(C)(C)C)nn4-c4ccccc4)cc3)c21 | 6.79 | 145 | 6.67 |  |  |  |  |
| CC(C)(C)c1cc(NC(=O)Nc2ccc(Oc3ccnc4[nH]c(=O)[nH]c34)cc2)n(-c2ccc(F)cc2F)n1 | 5.92 | 1230 | 6.98 |  |  |  |  |
| Cn1nc(C(C)(C)C)cc1NC(=O)Nc1ccc(Oc2ccnc3[nH]c(=O)n(C)c23)cc1 | 4.85 | 4200 | 7.08 |  |  |  |  |
| CC(C)(C)c1cc(NC(=O)Nc2ccc(Oc3ccnc4[nH]c(=O)[nH]c34)cc2)n(Cc2ccccc2)n1 | 4.87 | 10100 | 6.83 |  |  |  |  |
| CCCn1nc(C(C)(C)C)cc1NC(=O)Nc1ccc(Oc2ccnc3[nH]c(=O)[nH]c23)cc1 | 4.97 | 9500 | 7.08 |  |  |  |  |
| Cn1nc(C(C)(C)C)cc1NC(=O)Nc1ccc(Oc2ccnc3c2[nH]c(=O)n3C)cc1 | 5.54 | 1920 | 6.59 |  |  |  |  |
| Cc1ccc(-n2nc(C(C)(C)C)cc2NC(=O)Nc2ccc(Oc3ccnc4c3[nH]c(=O)n4C)cc2F)cn1 | 7.21 | 240 | 6.28 | 12.6 | 18 | 0.25 | 17 |
| Cn1c(=O)[nH]c2nccc(Oc3ccc(NC(=O)Nc4cc(C5CC5)nn4-c4ccccc4)cc3)c21 | 4.74 | 3700 | 6.84 |  |  |  |  |
| Cn1c(=O)[nH]c2nccc(Oc3ccc(NC(=O)Nc4cc(C(C)(C)C)nn4-c4ccc(F)cc4)c4ccccc34)c21 | 7.46 | 47 | 6.50 |  |  |  |  |
